Key:
HIV‐2 = format: cell-based; conditions: CEM-TK(-), read-out: EC50 CEM/TK− HIV‐1
In short: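 CEM/TK⁻ cells (~3×10⁵ cells/mL) were infected with HIV‑1(III_B) or HIV‑2(ROD) at 100 CCID₅₀/mL and cultured with serial dilutions of test compound. After 4–5 days at 37 °C in humidified CO₂, giant (syncytium) cell formation was scored microscopically. EC50 is the concentration that halves giant cell formation. Values are mean ±SD of n=2–3 independent experiments.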

[1] = Cytotoxicity: inhibition of CD4+ T-cell; format: cell-based; conditions: human, CEM/0 cells (CD4+ T cells)
[2] = symmetric TriPPPro-compounds, PB pH 7.3; cited from earlier work
[3] = previous work; cited from earlier work

Q: For `Cc1cn([C@H]2C=C[C@@H](CO)O2)c(=O)[nH]c1=O` [d4T 1, 3'‐deoxy‐2',3'‐didehydrothymidine], which EC50 (HIV‐2) is on record?
A: The EC50 was > 50 µM.

Q: And the CC50 [1]?
A: Its CC50 is > 50 µM.

Q: Which results are given for `CCCCCCCCCC(=O)Oc1ccc(COP(=O)(OCc2ccc(OC(=O)CCCCCCCCC)cc2)OP(=O)(O)OP(=O)(O)OC[C@@H]2C=C[C@H](n3cc(C)c(=O)[nH]c3=O)O2)cc1` [γ‐(AB−C9,AB−C9)‐d4TTP]?
A: half-life in PB (t1/2) [2]: 44 h; half-life in CEM/0 cell extracts (t1/2) [3]: 2.8 h

Q: Which “half-life in PB (t1/2)” value [2] does the source give for γ‐(AB−C4,AB−C4)‐d4TTP here?
A: The value was 22 h.

Q: And the “half-life in CEM/0 cell extracts (t1/2)” value [3]?
A: Its value is 0.43 h.

Source: article PMC7894357 (Chemmedchem, 2020)
